One assay deals with MCF7. Briefly: Cytotoxicity against human MCF7 cells after 48 hrs by MTT assay. Format: functional, cell-based. To be noted: MCF7, 48 h. The method, boiled down: (§1)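 MTT read-out after 48 h drug exposure; MTT then added for a further 4 h at 37 °C, formazan dissolved in DMSO, absorbance at 570 nm. Triplicate wells in three independent experiments; IC50 = concentration giving 50% inhibition of cell viability, values are means of three experiments.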

A further assay concerns A549. Briefly: Cytotoxicity against human A549 cells after 48 hrs by MTT assay. Format: functional, cell-based. To be noted: A549, 48 h. The procedure, abridged: as §1
The subject of the next assay is K562. Description: Cytotoxicity against human K562 cells after 48 hrs by MTT assay. Format: functional, cell-based. The settings on record: K562, 48 h. The procedure, abridged:
as §1

The next assay concerns PC-3. Briefly: Cytotoxicity against human PC3 cells after 48 hrs by MTT assay. Format: functional, cell-based. To be noted: PC-3, 48 h. The method, boiled down:
as §1

The subject of another assay is HL-60. Description: Cytotoxicity against human HL60 cells after 48 hrs by MTT assay. It is filed as functional, cell-based. To be noted: HL-60, 48 h. The method, boiled down: as §1
Assay [1] in a line: Cytotoxicity against multidrug-resistant human K562R cells after 48 hrs by MTT assay. Format: functional, cell-based. The settings on record: K-562R. The method, boiled down: as §1
A further assay relates to Bel-7402. Description: Cytotoxicity against human BEL-7402 cells after 48 hrs by MTT assay. It is filed as functional, cell-based. The settings on record: Bel-7402, 48 h. The method, boiled down:
as §1

Assay [2] can be described thus: Cytotoxicity against human ECA109 cells after 48 hrs by MTT assay. It is filed as functional, cell-based. To be noted: ECa-109, 48 h. The procedure, abridged:
as §1

The subject of a further assay is CCRF S-180. Briefly: animal or person. To be noted: Mus musculus, CCRF S-180, ip, 240 h, read-out: Inhibition.
In another assay the test system is H22. Description: animal or person. To be noted: Mus musculus, H22, ip, 240 h, read-out: Inhibition.

pIC50: −log10 of the molar value.

Turning to `CC(=O)O[C@@]12CO[C@@H]1C[C@H](O)[C@@]1(C)C(=O)[C@H](O)C3=C(C)[C@@H](OC(=O)[C@H](O)[C@@H](NC(=O)OC(C)(C)C)c4ccccc4)C[C@@](O)([C@@H](OC(=O)c4ccccc4)[C@H]21)C3(C)C` [DOCETAXEL], the pIC50 with MCF7 was 5.40; in the assay on A549 it was 5.77; with K562, 5.07; with PC-3, 4.26.

On to `COc1cc(-n2c(-c3ccc([N+](=O)[O-])cc3)cn(C(C)=O)c2=O)cc(OC)c1OC`, for which the negative-log IC50 (pIC50) was under 4.30 in the assay on MCF7; 5.14 in the assay on HL-60; 4.30 in the assay on A549; 4.58 with K562; 4.30 in [1]; under 4.30 with Bel-7402. In addition, the pIC50 was 4.48 in the assay on PC-3 and under 4.30 in assay [2].

As for `COc1ccc(-c2cn(C(=O)Nc3cc(OC)c(OC)c(OC)c3)c(=O)n2-c2cc(OC)c(OC)c(OC)c2)cc1`, the pIC50 in the assay with MCF7 is under 4.30; in the assay with HL-60, 5.27; in the assay on A549, under 4.30; in the assay on K562, 5.42; in assay [1], 5.46; in the assay with Bel-7402, under 4.30. For the same compound, the pIC50 was 4.30 in the assay with PC-3 and under 4.30 in assay [2].

`COc1ccc(-c2cn(C(=O)Nc3cc(OC)c(OC)c(OC)c3)c(=O)n2-c2cc(OC)c(OC)c(OC)c2)cc1[N+](=O)[O-]`: the pIC50 in the assay with HL-60 is 4.71; with A549, under 4.30; in the assay with K562, 5.14; in [1] it was under 4.30; with PC-3, under 4.30; in assay [2] it was under 4.30.

On to `COc1ccc(-c2cn(C(C)=O)c(=O)n2-c2cc(OC)c(OC)c(OC)c2)cc1N`, for which the pIC50 in the assay with MCF7 is 4.36; in the assay on HL-60 it was 6.40; in the assay with A549, 5.96; with K562, 6.30; in [1], 4.31; in the assay on Bel-7402 it was 6.22. The pIC50 is 4.67 in the assay with PC-3 and under 4.30 in [2].

`COc1ccc(-c2c[nH]c(=O)n2-c2cc(OC)c(OC)c(OC)c2)cc1[N+](=O)[O-]`: the pIC50 in the assay with HL-60 was 4.84; in the assay with A549, under 4.30; in [1], under 4.30; with PC-3, under 4.30; in [2], under 4.30.

Turning to `COc1cc(NC(=O)n2cc(-c3ccc(O)cc3)n(-c3cc(OC)c(OC)c(OC)c3)c2=O)cc(OC)c1OC`, the pIC50 with MCF7 is under 4.30; with HL-60 it was 5.20; in the assay with A549, 5.60; with K562, 4.98; in assay [1], under 4.30; in the assay on Bel-7402, under 4.30. Moreover, the pIC50 in the assay with PC-3 was 5.52; in assay [2], under 4.30.

`COc1ccc(-c2cn(C(=O)Nc3cc(OC)c(OC)c(OC)c3)c(=O)n2-c2cc(OC)c(OC)c(OC)c2)cc1N`: the pIC50 in the assay on MCF7 was under 4.30; in the assay with HL-60 it was 5.51; with A549, 4.95; in the assay with K562, 5.24; in assay [1], 5.03; in the assay with Bel-7402, 5.00. Also, the pIC50 in the assay with PC-3 was 5.00; in [2], under 4.30.

With `COc1cc(-n2c(-c3ccc(F)cc3F)cn(C(C)=O)c2=O)cc(OC)c1OC`, the pIC50 was 4.31 in the assay with MCF7; 5.12 with HL-60; 4.62 in the assay with A549; under 4.30 in the assay on K562; under 4.30 in assay [1]; 4.44 with Bel-7402. In addition, the values for the pIC50 (with PC-3; in assay [2]) were 4.46 and under 4.30, respectively.

Take `COc1ccc(-c2cn(C(C)=O)c(=O)n2-c2cc(OC)c(OC)c(OC)c2)cc1OC`: the pIC50 in the assay with MCF7 is under 4.30; in the assay on HL-60 it was 4.91; in the assay on A549 it was under 4.30; with K562 it was 4.36; in assay [1], under 4.30; in the assay with Bel-7402, under 4.30. The pIC50 (in the assay with PC-3; in assay [2]) was under 4.30 throughout.

On to `COc1ccc(-c2cn(C(=O)Nc3cc(OC)c(OC)c(OC)c3)c(=O)n2-c2cc(OC)c(OC)c(OC)c2)cc1OC`, for which the pIC50 is under 4.30 in the assay with MCF7; 5.19 in the assay with HL-60; under 4.30 in the assay with A549; under 4.30 in the assay with K562; under 4.30 in [1]; under 4.30 with Bel-7402. Moreover, the pIC50 (with PC-3; in assay [2]) was under 4.30 in each case.

Regarding `COc1ccc(-c2cn(C(=O)Nc3cc(OC)c(OC)c(OC)c3)c(=O)n2-c2cc(OC)c(OC)c(OC)c2)cc1O`, the pIC50 in the assay with HL-60 is 4.81; with A549 it was under 4.30; in the assay with K562 it was under 4.30; in [1] it was under 4.30; in the assay on PC-3, under 4.30; in assay [2] it was under 4.30.

On to `COc1cc(-n2c(-c3ccccc3)cn(C(C)=O)c2=O)cc(OC)c1OC`, for which the pIC50 was under 4.30 with MCF7; 5.25 in the assay with HL-60; under 4.30 in the assay on A549; under 4.30 in the assay with K562; 5.02 in assay [1]; under 4.30 in the assay with Bel-7402. Further, the pIC50 (in the assay on PC-3; in assay [2]) was under 4.30 each time.

For the compound `COc1cc(-n2c(-c3ccc(O)cc3)c[nH]c2=O)cc(OC)c1OC`, the pIC50 in the assay on MCF7 is under 4.30; in the assay on HL-60, 4.70; with A549 it was under 4.30; with K562, under 4.30; in assay [1], under 4.30; with Bel-7402, under 4.30. The figures for the pIC50 (in the assay with PC-3; in assay [2]) were 4.52 and under 4.30, respectively.

In the case of `COc1ccc(-c2cn(C(C)=O)c(=O)n2-c2cc(OC)c(OC)c(OC)c2)cc1`, the pIC50 is under 4.30 with MCF7; 5.26 with HL-60; 4.75 with A549; 6.70 in the assay on K562; 5.02 in assay [1]; 5.02 in the assay on Bel-7402. Moreover, the pIC50 with PC-3 is 4.71; in [2], under 4.30.

`COc1ccc(-c2cn(C(C)=O)c(=O)n2-c2cc(OC)c(OC)c(OC)c2)cc1[N+](=O)[O-]`: the pIC50 is under 4.30 with MCF7; 5.25 in the assay with HL-60; 4.39 in the assay with A549; under 4.30 with K562; under 4.30 in assay [1]; 4.45 in the assay with Bel-7402. Also, the pIC50 in the assay on PC-3 is 4.52; in [2], 4.51.

With `COc1ccc(-c2c[nH]c(=O)n2-c2cc(OC)c(OC)c(OC)c2)cc1N`, the pIC50 with MCF7 is under 4.30; in the assay with HL-60, 4.99; in the assay with A549 it was under 4.30; with K562 it was 4.31; in [1] it was under 4.30; in the assay on Bel-7402 it was under 4.30. The results for the pIC50 (in the assay with PC-3; in assay [2]) were 4.30 and under 4.30, respectively.

On to `COc1ccc(-c2c[nH]c(=O)n2-c2cc(OC)c(OC)c(OC)c2)cc1OC`, for which the pIC50 in the assay with HL-60 was 4.41; with A549, under 4.30; in [1] it was under 4.30; in the assay on PC-3, under 4.30; in [2], under 4.30.

In the case of `COc1ccc(-c2c[nH]c(=O)n2-c2cc(OC)c(OC)c(OC)c2)cc1`, the pIC50 in the assay with HL-60 was 4.70; with A549, under 4.30; in assay [1] it was under 4.30; in the assay on PC-3, under 4.30; in assay [2], under 4.30.

In the case of `COc1cc(-n2c(-c3ccc(Cl)cc3)cn(C(C)=O)c2=O)cc(OC)c1OC`, the pIC50 is 5.31 in the assay with HL-60, under 4.30 with A549, under 4.30 with K562 and under 4.30 in assay [2].

`O=P1(N(CCCl)CCCl)NCCCO1` (stereo unspecified) [CYCLOPHOSPHAMIDE ANHYDROUS]: the inhibition in vivo at 30 mg/kg/day in the assay with CCRF S-180 stood at 63.5%; in the assay on H22, 36.2%.

These data come from ChEMBL document CHEMBL1142371, “Synthesis and biological evaluation of imidazol-2-one derivatives as potential antitumor agents” (Bioorg Med Chem, 2008).
